These results are taken from ChEMBL document CHEMBL4513216, “Probing the Open Global Health Chemical Diversity Library for Multistage-Active Starting Points for Next-Generation Antimalarials” (ACS Infect Dis, 2020).

Each structure is given as a SMILES string.

A short description of this data set: Toxicity liver stage against HepG2, at 10uM. The data set is classed as cell-based. The arrangement: test concentration 10 uM, cell line HepG2-A16-CD81EGFP. Particulars: human, HepG2-A16-CD81EGFP cells; read-out: INHIBITION
The procedure, abridged:
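Uninfected HepG2-A16-CD81EGFP cells, 3 × 10^3 per well, 1536-well, plated on prespotted compound at 10 μM final, parasite-free screening media added to match infected plates; puromycin 10 μM positive, DMSO 0.5% negative; run in parallel with 48 h PbLuc assay at 37 °C, 5% CO2; viability by CellTiter-Glo luminescence, normalized to controls.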
On to `CCOc1cc2c(cc1CNC(Cc1cccs1)c1nccs1)OCO2` (stereo unspecified), for which the cytotoxicity at 10 µM was 7.15%.
The same measure for `c1c[nH]c(CN2CCCC(Cc3ccc(NC4CCCC4)nn3)C2)n1` (stereo unspecified): -3.95%; for `O=C(N1CCOCC1)N1CCCC1c1nc(-c2ccccn2)no1` (stereo unspecified): 10.7%; for `Cn1ncc(NCc2cccc(COC(C)(C)C)c2)c(Cl)c1=O`: 42.2%.
As for `O=C1CSc2ccc(C(=O)N3CCCC(n4ccnc4)C3)cc2N1` (stereo unspecified), the figure is -8.44%.
The same measure for `O=C(CN1CCOC(Cn2cccn2)C1)NCc1ccco1` (stereo unspecified): -14.6%; for `CNC(=O)CCCNCc1c(C(C)C)nn(C)c1N(C)C`: -12.7%; for `Cn1ccnc1CN1CCC2(CCC(=O)N2CCN2CCCC2)CC1`: -0.171%.
In the case of `CCc1nc(N)nc(N2CCCC3(CCN(C)CC3)CC2)c1C`, the cytotoxicity at 10 µM was -179%.
As for `CC(C)(C)NCc1ccc(OCc2ccc3c(c2)OCCO3)cc1`, the figure is 1.99%; as for `CC(C)n1cccc1C(=O)N1CC[C@@H](NC(=O)c2ccccn2)[C@H](O)C1`, 2.35%.
As for `O=C(O)c1ccnc(-c2ccnc(NCCc3cscn3)n2)c1`, the figure is 0.852%; as for `COCCNC(=O)Nc1ccc(-n2cncn2)c(F)c1`, -0.0868%.
For `CC(C)(C)CCN1CCCC(Cn2cc(CCO)nn2)C1` (stereo unspecified), the cytotoxicity at 10 µM was -13.9%.
The same measure for `CC(=O)N(C)Cc1ncn2c1CN(C(=O)CC1CC1)CCC2`: -110%; for `CN1CC(=O)N(c2cnn(C)c2)CC12CCN(Cc1cccs1)C2` (stereo unspecified): 3.48%; for `Cc1cn2c(n1)CCC(NC(=O)c1nc(C)ncc1Cl)C2` (stereo unspecified): -3.13%.
Turning to `COc1ccc2c(c1)NC(C1CCN(C(=O)C(C)C)CC1)NS2(=O)=O` (stereo unspecified), the cytotoxicity at 10 µM was -4.66%.
As for `O=C(c1ccccc1F)N1CCN(c2ccc(-n3cccc3)nn2)CC1`, the figure is 53.2%; as for `Cc1ccc2c(c1)SCC(=O)N2CC(=O)N1CCCC1c1cc(C)no1` (stereo unspecified), 8.32%.
As for `Cc1ccc2c(c1)C1(CCNCC1)CC2OCC1CC1` (stereo unspecified), the figure is 6.13%.
Consider `Cc1cc(C(N)=O)c2c(Br)cccc2n1`, for which the cytotoxicity at 10 µM amounted to 1.09%.
The same measure for `CC1N(c2cnn(C)c2)C(=O)COC12CCN(CC1CC1)CC2` (stereo unspecified): 3.68%; for `Cc1ccc(C(=O)NCCn2nc(-n3cncn3)ccc2=O)c(C)c1`: -1.25%.
The same measure for `Cc1noc(C)c1CN1C[C@@H]2COC[C@H](C(=O)N3CCCCO3)[C@@H]2C1`: -1.98%; for `NCc1cn(CC2CCCN(C(=O)NCCc3ccc(F)cc3)C2)nn1` (stereo unspecified): 17.2%.
`CN(C(=O)c1cccc2[nH]ncc12)C1CCN(c2ccccn2)CC1`: the cytotoxicity at 10 µM was found to be 7.31%.
The same measure for `O=C(CNC(=O)C1CC1)NCC1CCCC1`: 2.12%; for `CCSCCn1cc(-c2nccs2)nn1`: 0.935%; for `CC(C)N1CCN(C)CC(Cc2cc(N(C)C)ncn2)C1` (stereo unspecified): 9.25%.
The same measure for `Cc1ccc(S(=O)(=O)N2C[C@H](C3CC3)[C@@H](N)C2)cc1F`: -3.25%; for `COCCCN1CCC(C(=O)c2cc(F)ccc2F)CC1`: -10.9%; for `CN1CCN(C)C(CNC(=O)N(C)Cc2ccc(Cl)c(F)c2)C1` (stereo unspecified): 6.32%.
In the case of `Cc1noc(C(C)N2CCN(Cc3cccc(C#N)c3)CC2)n1` (stereo unspecified), the cytotoxicity at 10 µM was -5.72%.
As to `COc1nn(C)cc1C(=O)NCC1(O)CCc2ccccc2C1` (stereo unspecified), the cytotoxicity at 10 µM is -6.98%.
As for `Cc1cccc(C(=O)N2CCn3cc(CNC(=O)CC4CC4)nc3C2)n1`, the figure is -78.4%; as for `Cc1cc(C(=O)NCc2cccs2)nc(N2CCCC2)n1`, -0.438%; as for `CC(C)[C@H](NS(C)(=O)=O)C(=O)NCc1cc(-c2ccco2)nn1C`, -10.5%.
With `O=C(Cc1cccc(F)c1)N1C[C@H]2CN(Cc3cccnc3)C[C@H]2C1`, the cytotoxicity at 10 µM was found to be 0.0515%.
The same measure for `Cc1sc2nc(CCN)nc(N3CC(N4CCCCC4)C3)c2c1C`: -21.9%.
The same measure for `CCc1nnc(CNC(=O)CCN2CCN(c3cccc(C)c3)CC2)s1`: -1.82%; for `CC(=O)N1CCCN(C(=O)NC(C)Cn2cccn2)CC1` (stereo unspecified): -13%; for `CS(=O)(=O)c1ccc(OCCNCc2ccc(F)cc2)cc1`: -8.86%.
The same measure for `O=C(NCCN1CCOCC1)N(CCCO)C1CCCc2ccccc21` (stereo unspecified): -9.69%.
Take `CNc1snc(C)c1C(=O)NC(C)CC(=O)c1cccs1` (stereo unspecified): the cytotoxicity at 10 µM was -0.227%.
As for `CCN(C(=O)Nc1cccnc1OC)C1CC1`, the figure is -9.11%; as for `Cn1cccc1C(=O)N1CC2(CCN(C(=O)c3cccnc3)C2)C1`, -98.4%; as for `COCC(=O)N1C[C@H]2CN(Cc3csc(C)n3)C(=O)[C@H]2C1`, -77.2%.
The same measure for `Cn1c2c(ccc1=O)CC(NC(=O)Cc1ccsc1)CC2` (stereo unspecified): 4.08%.
As to `Cc1cc(C(=O)N2CC[C@H]3[C@H](C[C@@H](CN4CCCC4)N3C)C2)c(C)o1`, the cytotoxicity at 10 µM was found to be 9.97%.
As to `CCC[C@@H]1CN(Cc2ccc3c(c2)OCCO3)C[C@H]1C(=O)O`, the cytotoxicity at 10 µM is 0.324%.
The same measure for `COC(C)(C)CNC(=O)N(C)Cc1nc(-c2ccccc2)c[nH]1`: 8.07%; for `Cc1oc(C(=O)O)cc1S(=O)(=O)Nc1ccc(Br)cc1Cl`: -5.09%.
The same measure for `CC(NS(=O)(=O)N(C)C)c1cccc(-n2cccn2)c1` (stereo unspecified): -1.46%; for `c1ccc(C2CCCN(Cc3cc4n(n3)CCNC4)CC2)cc1` (stereo unspecified): 1.9%.
The same measure for `O=C(NCc1ccc(F)cc1)NCC(O)(c1ccco1)C1CC1` (stereo unspecified): -115%.
As for `Cc1cccc(-n2nnnc2C2(NCc3ccco3)CCCCC2)c1`, the cytotoxicity at 10 µM stood at 6.27%.
The same measure for `Cc1c(NC(=O)c2cccc(Br)c2)c(C(=O)N(C)C)nn1C`: 2.35%; for `Cc1cccnc1CNCC1(O)CCCN(Cc2ccc(F)cc2)C1=O` (stereo unspecified): -12.3%; for `CS(=O)(=O)N1C[C@H]2CC[C@@H](C1)N(CCC(=O)NCc1ccccc1F)C2`: -11%.
The same measure for `COc1cc(NCC(O)CN2CCCCCC2)ncn1` (stereo unspecified): 2.8%; for `CC(C)c1nc(C2CCCN(c3cnc4ccccc4n3)C2)no1` (stereo unspecified): 2.11%.
Take `CN(CCn1cccn1)S(=O)(=O)N1CCCC1c1ccco1` (stereo unspecified): the cytotoxicity at 10 µM was -9.56%.
The same measure for `Cc1cc(C(F)(F)F)nn1CCNC(=O)C(C)n1ccnc1C(C)C` (stereo unspecified): -5.24%; for `CCc1ncnc2c1CCN(C(=O)c1ccncc1F)CC2`: -88.5%.
The same measure for `CC(=O)Nn1c(C)cc(CN2CCC(c3ccncc3)CC2)c1C`: 4.61%.
The same measure for `CC(C)CN1C(=O)CO[C@@H]2CN(C(=O)NC(C)C)C[C@H]21`: -5.27%; for `COc1cc2c(nn1)CCN(Cc1nc(Cc3ccccc3)no1)C2`: -2.09%.
On to `CCn1ncnc1C1CC(=O)NCc2nc(N3CCCC3)sc21` (stereo unspecified), for which the cytotoxicity at 10 µM was -2.4%.
The same measure for `Cc1cnn(C2CCCN(C(=O)Cc3ccc(C)s3)C2)c1` (stereo unspecified): -13.4%.
As for `OCC1CCCCN1Cc1nc(Cc2ccccc2)no1` (stereo unspecified), the figure is 5.13%.
As for `Cc1cc(C)nc(N2CCC(NCCSc3nnnn3C)CC2)n1`, the figure is -6.88%; as for `Cc1ccccc1CS(=O)(=O)NCCCN1CCCCC1`, 19.4%.
Turning to `COCC(=O)N1CCN(C)C(=O)C(Cc2ccccc2-c2cccs2)C1` (stereo unspecified), the cytotoxicity at 10 µM is -3.73%.
The same measure for `O=C1C[C@H]2[C@@H](CCN2C(=O)c2ccccc2)N1CCN1CCOCC1`: -3.33%; for `Cc1nccn1CCCNc1ccc(Cl)c(C#N)n1`: -7.62%; for `Cc1ccc2c(c1)nc1n2[C@@H](CNC(=O)c2cncnc2)COC1`: 5.6%.
Regarding `CC(C)n1ccnc1C1CCCN(Cc2ccc(F)c(F)c2)C1` (stereo unspecified), the cytotoxicity at 10 µM was 3.89%.
The same measure for `O=C(NC1CCN(c2ccc(-c3ccccc3F)nn2)C1)c1cc[nH]n1` (stereo unspecified): 3.17%.
The same measure for `NC(=O)c1ccc(-c2nc3c(c(=O)[nH]2)CCNC3)cc1`: 1.37%; for `CCN(CCO)C(=O)Nc1ccc(OCCOC)nc1`: -5.71%.
As for `O=C(NCCc1csc(-c2cnccn2)n1)c1cnn[nH]1`, the figure is 6.46%; as for `CCn1c(C)cc(C(=O)NCc2cccc(S(=O)(=O)NC)c2)c1C`, -6.43%; as for `COCC(=O)N1CCC(c2nc3ccc(-c4ccccc4)cn3n2)CC1`, -0.555%.
As for `Cc1cc(C(F)(F)F)cc(N2C[C@@H](CN3CCOCC3)[C@@H](CO)C2)n1`, the cytotoxicity at 10 µM is -6.02%.
As for `Cc1nc(C)n(CCNC(=O)C(C)n2ccnc2C(C)C)n1` (stereo unspecified), the figure is -6.57%; as for `O=C(C1CCCN(C2CCOCC2)C1)N1Cc2ccccc2C1` (stereo unspecified), 2.49%; as for `NC(=O)N1CCC(C(=O)NCc2nncn2-c2ccccc2)CC1`, -18.7%.
The same measure for `CC(NC(=O)CSCC(=O)Nc1ccccc1)c1ccccc1` (stereo unspecified): -6.17%; for `CCCc1cc(N2CCCC2Cn2cc(C)cn2)n2ncnc2n1` (stereo unspecified): 3.04%; for `c1cncc(CN2CCOC(c3ncn4c(C5CC5)cccc34)C2)c1` (stereo unspecified): 1.79%.
For `CC(NC(=O)NCc1c(F)cccc1Cl)(C(=O)O)c1ccco1` (stereo unspecified), the cytotoxicity at 10 µM is -3.23%.
The same measure for `Cc1nn(C)c2c(=O)n(CC(=O)Nc3cc(Cl)cc(Cl)c3)nnc12`: 0.976%; for `Cc1cc(C)n(C2CN(CC(O)c3ccc(S(C)(=O)=O)cc3)C2)n1` (stereo unspecified): -12.9%.
The same measure for `O=C(c1cc2c([nH]c1=O)CCC2)N1CCCC1c1ccccc1` (stereo unspecified): -5.76%.
The same measure for `C[C@@H]1CN(S(=O)(=O)N2CCCC2)CC[C@@]1(O)C1CCOCC1`: 4.49%.
